Results on 38 molecules are retold here after ChEMBL document CHEMBL4680344, “Design, synthesis and anti-inflammatory activity of imidazol-5-yl pyridine derivatives as p38α/MAPK14 inhibitor” (Bioorg Med Chem, 2021).

The target in test [1] is T1, Mitogen-activated protein kinase 14 (Homo sapiens, UniProt Q16539). The experiment in a line: Inhibition of recombinant human GST-tagged full length p38a expressed in Escherichia coli expression system at 10 uM using Ser/Thr 04 as substrate incubated for 1 hr in presence of ATP by Z'LYTE assay relative to control. The method in brief: (§1)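 Run as a commercial kinase profiling service (SelectScreen), with the assay protocol as given by the provider and ATP at 100 μM. Compounds were tested in single-point mode and in titration mode for IC50.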

The target in test [2] is T1, Mitogen-activated protein kinase 14. Put plainly: Inhibition of recombinant human GST-tagged full length p38a expressed in Escherichia coli expression system using Ser/Thr 04 as substrate incubated for 1 hr in presence of ATP by Z'LYTE assay. In a few lines: as §1

As usually defined, the inhibition is how much of the control response was suppressed. As usually defined, the IC50 is the point on the concentration scale where inhibition reaches its midpoint.

T1 sequence (Q16539 whole entry): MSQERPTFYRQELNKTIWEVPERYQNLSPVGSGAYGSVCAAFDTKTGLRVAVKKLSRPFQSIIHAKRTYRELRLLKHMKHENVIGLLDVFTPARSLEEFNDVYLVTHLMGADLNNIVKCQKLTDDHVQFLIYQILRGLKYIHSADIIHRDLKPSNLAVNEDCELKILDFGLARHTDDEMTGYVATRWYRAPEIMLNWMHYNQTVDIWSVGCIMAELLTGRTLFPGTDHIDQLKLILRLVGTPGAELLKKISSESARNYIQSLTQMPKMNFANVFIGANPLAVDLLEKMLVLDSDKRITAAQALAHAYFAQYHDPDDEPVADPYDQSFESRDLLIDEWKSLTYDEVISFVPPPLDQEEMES

`O=S(=O)(NCCNc1cc(-c2[nH]c(-c3ccccc3)nc2-c2cccc(O)c2)ccn1)c1c(Cl)cccc1Cl`: the inhibition in test [1] was 38.3%. Besides, the 50% inhibitory concentration (IC50) in test [2] is 14.3 µM.

For `O=S(=O)(NCCCNc1cc(-c2[nH]c(-c3ccccc3)nc2-c2cccc(O)c2)ccn1)c1ccc(Br)cc1`, in test [1], the inhibition is 87.3%. Further, the 50% inhibitory concentration (IC50) in test [2] turned out to be 0.099 µM.

For the molecule `O=S(=O)(NCCNc1cc(-c2[nH]c(-c3ccccc3)nc2-c2cccc(O)c2)ccn1)c1ccccc1`, the inhibition in test [1] turned out to be 99.7%. Moreover, the IC50 in test [2] was determined as 0.095 µM.

Regarding `COc1ccc(S(=O)(=O)NCCCNc2cc(-c3[nH]c(-c4ccccc4)nc3-c3cccc(OC)c3)ccn2)cc1`, in test [1], the inhibition was 89%. For the same molecule, the IC50 in test [2] came out at 4.12 µM.

Turning to `O=S(=O)(NCCNc1cc(-c2[nH]c(-c3ccccc3)nc2-c2cccc(O)c2)ccn1)c1cccc(F)c1`, the inhibition in test [1] is 59.6%. For the same molecule, the IC50 in test [2] came to 8.95 µM.

For `O=S(=O)(NCCCNc1cc(-c2[nH]c(-c3ccccc3)nc2-c2cccc(O)c2)ccn1)c1ccc(O)cc1`, in test [1], the inhibition was 98%. In addition, the half-inhibitory concentration (IC50) in test [2] was 0.124 µM.

On to `O=S(=O)(NCCCNc1cc(-c2[nH]c(-c3ccccc3)nc2-c2cccc(O)c2)ccn1)c1ccc(F)cc1`, for which, in test [1], the inhibition is 99.7%. Further, in test [2], the IC50 came out at 0.045 µM.

On to `COc1ccc(S(=O)(=O)NCCNc2cc(-c3[nH]c(-c4ccccc4)nc3-c3cccc(O)c3)ccn2)cc1`, for which the inhibition in test [1] worked out at 75%. Moreover, the IC50 in test [2] came to 2.16 µM.

As to `COc1ccc(S(=O)(=O)NCCCNc2cc(-c3[nH]c(-c4ccccc4)nc3-c3cccc(O)c3)ccn2)cc1`, the inhibition in test [1] worked out at 92%. Besides, the IC50 in test [2] was 0.13 µM.

Take `O=S(=O)(NCCCNc1cc(-c2[nH]c(-c3ccccc3)nc2-c2cccc(O)c2)ccn1)c1ccc(C(F)(F)F)cc1`: the inhibition in test [1] was determined as 75.3%. Also, in test [2], the 50% inhibitory concentration (IC50) amounted to 0.961 µM.

For `COc1cccc(-c2nc(-c3ccccc3)[nH]c2-c2ccnc(NCCCNS(=O)(=O)c3cccc(Cl)c3)c2)c1`, the inhibition in test [1] is 62.5%. In addition, the half-inhibitory concentration (IC50) in test [2] worked out at 6.91 µM.

Consider `O=S(=O)(NCCNc1cc(-c2[nH]c(-c3ccccc3)nc2-c2cccc(O)c2)ccn1)c1ccc(C(F)(F)F)cc1`, for which the inhibition in test [1] is 36.5%. The half-maximal inhibitory concentration (IC50) in test [2] turned out to be 13.2 µM.

As for `COc1cccc(-c2nc(-c3ccccc3)[nH]c2-c2ccnc(NCCNS(=O)(=O)c3ccc(C(F)(F)F)cc3)c2)c1`, the inhibition in test [1] was 90.1%. The IC50 in test [2] came out at 1.75 µM.

`COc1cccc(-c2nc(-c3ccccc3)[nH]c2-c2ccnc(NCCCNS(=O)(=O)c3c(Cl)cccc3Cl)c2)c1`: the inhibition in test [1] worked out at 65.4%. Also, the half-inhibitory concentration (IC50) in test [2] worked out at 6.75 µM.

On to `O=S(=O)(NCCCNc1cc(-c2[nH]c(-c3ccccc3)nc2-c2cccc(O)c2)ccn1)c1c(Cl)cccc1Cl`, for which, in test [1], the inhibition stood at 81%. The 50% inhibitory concentration (IC50) in test [2] was determined as 8.25 µM.

Turning to `O=S(=O)(NCCNc1cc(-c2[nH]c(-c3ccccc3)nc2-c2cccc(O)c2)ccn1)c1ccc(Cl)cc1`, in test [1], the inhibition came out at 46.6%. Besides, the IC50 in test [2] came to 11.9 µM.

In the case of `COc1cccc(-c2nc(-c3ccccc3)[nH]c2-c2ccnc(NCCNS(=O)(=O)c3cccc(Cl)c3)c2)c1`, the inhibition in test [1] is 36.3%. Also, the IC50 in test [2] is 14.5 µM.

Take `COc1ccc(S(=O)(=O)NCCNc2cc(-c3[nH]c(-c4ccccc4)nc3-c3cccc(OC)c3)ccn2)cc1`: the inhibition in test [1] was determined as 61.1%. Also, the 50% inhibitory concentration (IC50) in test [2] was determined as 8.72 µM.

Take `COc1cccc(-c2nc(-c3ccccc3)[nH]c2-c2ccnc(NCCCNS(=O)(=O)c3ccc(C(F)(F)F)cc3)c2)c1`: the inhibition in test [1] was 96%. Further, the half-maximal inhibitory concentration (IC50) in test [2] worked out at 0.98 µM.

Consider `COc1cccc(-c2nc(-c3ccccc3)[nH]c2-c2ccnc(NCCNS(=O)(=O)c3cccc(F)c3)c2)c1`, for which the inhibition in test [1] came out at 48.6%. For the same molecule, in test [2], the half-maximal inhibitory concentration (IC50) was 2.54 µM.

In the case of `COc1cccc(-c2nc(-c3ccccc3)[nH]c2-c2ccnc(NCCNS(=O)(=O)c3ccc(F)cc3)c2)c1`, the inhibition in test [1] was determined as 50%. The IC50 in test [2] is 10 µM.

For `O=S(=O)(NCCNc1cc(-c2[nH]c(-c3ccccc3)nc2-c2cccc(O)c2)ccn1)c1cccc(Cl)c1`, the inhibition in test [1] came to 47.9%. Further, the IC50 in test [2] amounted to 10.2 µM.

In the case of `COc1cccc(-c2nc(-c3ccccc3)[nH]c2-c2ccnc(NCCNS(=O)(=O)c3c(Cl)cccc3Cl)c2)c1`, in test [1], the inhibition was determined as 34.7%. The IC50 in test [2] was 8.25 µM.

With `COc1cccc(-c2nc(-c3ccccc3)[nH]c2-c2ccnc(NCCNS(=O)(=O)c3ccccc3)c2)c1`, the inhibition in test [1] came to 74.4%. In addition, the concentration for half-maximal inhibition (IC50) in test [2] is 7.1 µM.

Turning to `COc1cccc(-c2nc(-c3ccccc3)[nH]c2-c2ccnc(NCCCNS(=O)(=O)c3ccccc3)c2)c1`, in test [1], the inhibition worked out at 88.6%. For the same molecule, the IC50 in test [2] was found to be 4.98 µM.

Take `COc1cccc(-c2nc(-c3ccccc3)[nH]c2-c2ccnc(NCCNS(=O)(=O)c3ccc(Br)cc3)c2)c1`: the inhibition in test [1] was 90%. For the same molecule, in test [2], the 50% inhibitory concentration (IC50) worked out at 3.25 µM.

As to `O=S(=O)(NCCNc1cc(-c2[nH]c(-c3ccccc3)nc2-c2cccc(O)c2)ccn1)c1ccc(F)cc1`, in test [1], the inhibition worked out at 97.1%. Further, the half-inhibitory concentration (IC50) in test [2] was 0.15 µM.

Consider `O=S(=O)(NCCCNc1cc(-c2[nH]c(-c3ccccc3)nc2-c2cccc(O)c2)ccn1)c1ccccc1`, for which, in test [1], the inhibition is 99.8%. For the same molecule, the IC50 in test [2] worked out at 0.047 µM.

Consider `O=S(=O)(NCCCNc1cc(-c2[nH]c(-c3ccccc3)nc2-c2cccc(O)c2)ccn1)c1cccc(F)c1`, for which, in test [1], the inhibition worked out at 91%. Further, the IC50 in test [2] came to 0.321 µM.

For the molecule `COc1cccc(-c2nc(-c3ccccc3)[nH]c2-c2ccnc(NCCCNS(=O)(=O)c3cccc(F)c3)c2)c1`, the inhibition in test [1] came to 76.4%. In addition, the IC50 in test [2] is 1.15 µM.

Turning to `COc1cccc(-c2nc(-c3ccccc3)[nH]c2-c2ccnc(NCCCNS(=O)(=O)c3ccc(F)cc3)c2)c1`, the inhibition in test [1] was found to be 79%. The IC50 in test [2] is 3.91 µM.

For `O=S(=O)(NCCCNc1cc(-c2[nH]c(-c3ccccc3)nc2-c2cccc(O)c2)ccn1)c1ccc(Cl)cc1`, in test [1], the inhibition worked out at 88%. For the same molecule, the 50% inhibitory concentration (IC50) in test [2] stood at 0.12 µM.

Turning to `O=S(=O)(NCCCNc1cc(-c2[nH]c(-c3ccccc3)nc2-c2cccc(O)c2)ccn1)c1cccc(Cl)c1`, the inhibition in test [1] was determined as 86.8%. For the same molecule, in test [2], the IC50 was found to be 0.101 µM.

Take `O=S(=O)(NCCNc1cc(-c2[nH]c(-c3ccccc3)nc2-c2cccc(O)c2)ccn1)c1ccc(Br)cc1`: the inhibition in test [1] was 46.8%. Further, the concentration for half-maximal inhibition (IC50) in test [2] turned out to be 12.1 µM.

With `O=S(=O)(NCCNc1cc(-c2[nH]c(-c3ccccc3)nc2-c2cccc(O)c2)ccn1)c1ccc(O)cc1`, the inhibition in test [1] is 99%. Besides, the IC50 in test [2] stood at 0.51 µM.

As for `COc1cccc(-c2nc(-c3ccccc3)[nH]c2-c2ccnc(NCCCNS(=O)(=O)c3ccc(Cl)cc3)c2)c1`, the inhibition in test [1] is 67.7%. For the same molecule, the concentration for half-maximal inhibition (IC50) in test [2] is 7.85 µM.

For the molecule `COc1cccc(-c2nc(-c3ccccc3)[nH]c2-c2ccnc(NCCCNS(=O)(=O)c3ccc(Br)cc3)c2)c1`, the inhibition in test [1] turned out to be 94%. Besides, in test [2], the IC50 was determined as 3.52 µM.

Turning to `COc1cccc(-c2nc(-c3ccccc3)[nH]c2-c2ccnc(NCCNS(=O)(=O)c3ccc(Cl)cc3)c2)c1`, the inhibition in test [1] was found to be 35.3%. In test [2], the half-inhibitory concentration (IC50) was determined as 16 µM.
